# Columns and labels:
# Conditions in all cases: stereoisomer not certain
# UniProt A2ATE5 = biological target: T1, UniProt A2ATE5
# T1 sequence (whole entry): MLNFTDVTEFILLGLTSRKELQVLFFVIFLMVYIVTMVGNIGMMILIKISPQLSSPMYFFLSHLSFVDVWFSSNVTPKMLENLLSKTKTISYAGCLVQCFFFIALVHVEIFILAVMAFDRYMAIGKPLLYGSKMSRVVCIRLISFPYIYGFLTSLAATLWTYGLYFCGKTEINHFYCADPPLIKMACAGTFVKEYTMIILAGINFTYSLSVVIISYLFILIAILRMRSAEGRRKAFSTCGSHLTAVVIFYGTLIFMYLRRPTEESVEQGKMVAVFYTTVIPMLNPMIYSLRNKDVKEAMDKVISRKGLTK
# Outline: (§1)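 Each receptor–molecule pair is labelled responsive or non-responsive (inactive) according to whether the original authors judged the measured signal statistically different from baseline. The data were taken from the main text and supplementary material of published papers and checked for typos and inconsistencies. Assay methods differed by source, with transient luciferase assays in mammalian cell lines being common.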
# UniProt A2AVB0 = biological target: T2, UniProt A2AVB0
# T2 sequence (whole entry): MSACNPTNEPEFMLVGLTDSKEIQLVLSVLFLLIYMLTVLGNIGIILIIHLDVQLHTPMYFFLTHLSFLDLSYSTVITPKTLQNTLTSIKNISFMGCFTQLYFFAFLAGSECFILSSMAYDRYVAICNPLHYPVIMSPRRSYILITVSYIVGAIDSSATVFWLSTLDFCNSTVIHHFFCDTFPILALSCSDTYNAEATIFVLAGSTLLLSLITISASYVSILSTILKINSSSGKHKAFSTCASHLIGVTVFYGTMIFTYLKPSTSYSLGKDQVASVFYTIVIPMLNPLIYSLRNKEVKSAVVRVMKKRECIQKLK
# Outline: as §1
# UniProt A2AVB5 = biological target: T3, UniProt A2AVB5
# T3 sequence (whole entry): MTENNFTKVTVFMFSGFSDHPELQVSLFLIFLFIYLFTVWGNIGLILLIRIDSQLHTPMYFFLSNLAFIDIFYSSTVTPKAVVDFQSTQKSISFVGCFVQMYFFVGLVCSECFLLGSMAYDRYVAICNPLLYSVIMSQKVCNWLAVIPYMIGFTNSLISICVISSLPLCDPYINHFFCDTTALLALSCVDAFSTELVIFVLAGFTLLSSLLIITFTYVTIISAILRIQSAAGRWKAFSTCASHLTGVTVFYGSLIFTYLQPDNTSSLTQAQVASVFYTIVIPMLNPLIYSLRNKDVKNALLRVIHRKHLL
# Outline: as §1
# UniProt B2RVX8 = biological target: T4, UniProt B2RVX8
# T4 sequence (whole entry): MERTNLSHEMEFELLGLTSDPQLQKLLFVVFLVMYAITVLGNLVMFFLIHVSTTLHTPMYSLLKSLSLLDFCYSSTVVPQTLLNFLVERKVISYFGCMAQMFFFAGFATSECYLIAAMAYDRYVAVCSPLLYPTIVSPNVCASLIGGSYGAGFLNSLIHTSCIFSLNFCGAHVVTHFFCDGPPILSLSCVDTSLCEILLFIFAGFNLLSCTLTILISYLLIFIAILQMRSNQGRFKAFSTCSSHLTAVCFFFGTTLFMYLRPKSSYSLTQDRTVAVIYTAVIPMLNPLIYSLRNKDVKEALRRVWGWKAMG
# Outline: as §1
# UniProt E9PVX1 = biological target: T5, UniProt E9PVX1
# T5 sequence (whole entry): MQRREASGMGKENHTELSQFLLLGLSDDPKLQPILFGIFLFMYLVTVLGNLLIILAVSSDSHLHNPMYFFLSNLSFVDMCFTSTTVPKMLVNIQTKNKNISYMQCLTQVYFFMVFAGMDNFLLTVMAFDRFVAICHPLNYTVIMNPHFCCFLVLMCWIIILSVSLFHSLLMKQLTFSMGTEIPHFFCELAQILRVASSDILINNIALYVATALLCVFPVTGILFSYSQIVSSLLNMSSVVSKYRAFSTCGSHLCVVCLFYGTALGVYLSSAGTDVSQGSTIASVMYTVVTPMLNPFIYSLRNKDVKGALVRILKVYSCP
# Outline: as §1
# UniProt E9PX47 = biological target: T6, UniProt E9PX47
# T6 sequence (whole entry): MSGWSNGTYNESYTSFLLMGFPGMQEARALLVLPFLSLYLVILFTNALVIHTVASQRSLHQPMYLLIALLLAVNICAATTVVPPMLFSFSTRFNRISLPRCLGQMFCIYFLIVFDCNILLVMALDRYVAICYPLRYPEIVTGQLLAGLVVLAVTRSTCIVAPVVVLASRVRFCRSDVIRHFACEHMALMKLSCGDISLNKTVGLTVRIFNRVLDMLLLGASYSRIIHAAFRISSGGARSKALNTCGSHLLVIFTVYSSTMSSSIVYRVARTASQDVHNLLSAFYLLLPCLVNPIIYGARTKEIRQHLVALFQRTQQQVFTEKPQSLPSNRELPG
# Outline: as §1
# UniProt E9PXN3 = biological target: T7, UniProt E9PXN3
# T7 sequence (whole entry): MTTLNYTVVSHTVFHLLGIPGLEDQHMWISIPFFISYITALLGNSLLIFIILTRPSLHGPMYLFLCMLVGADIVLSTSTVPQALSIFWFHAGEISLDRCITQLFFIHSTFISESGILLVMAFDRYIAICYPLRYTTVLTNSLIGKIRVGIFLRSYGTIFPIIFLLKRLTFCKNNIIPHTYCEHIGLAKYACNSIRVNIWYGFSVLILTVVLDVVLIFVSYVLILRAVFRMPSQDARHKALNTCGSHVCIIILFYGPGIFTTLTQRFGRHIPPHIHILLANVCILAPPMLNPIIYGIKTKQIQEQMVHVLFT
# Outline: as §1
# UniProt E9PZ66 = biological target: T8, UniProt E9PZ66
# T8 sequence (whole entry): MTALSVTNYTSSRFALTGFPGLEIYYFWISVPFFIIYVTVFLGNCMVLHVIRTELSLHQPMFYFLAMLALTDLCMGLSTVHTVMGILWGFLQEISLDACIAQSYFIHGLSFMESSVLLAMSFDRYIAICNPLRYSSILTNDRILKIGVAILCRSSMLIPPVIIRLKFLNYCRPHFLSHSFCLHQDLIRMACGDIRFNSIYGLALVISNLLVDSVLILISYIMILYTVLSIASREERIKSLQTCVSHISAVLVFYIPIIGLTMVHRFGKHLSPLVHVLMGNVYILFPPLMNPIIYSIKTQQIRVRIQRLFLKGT
# Outline: as §1
# UniProt E9Q4X7 = biological target: T9, UniProt E9Q4X7
# T9 sequence (whole entry): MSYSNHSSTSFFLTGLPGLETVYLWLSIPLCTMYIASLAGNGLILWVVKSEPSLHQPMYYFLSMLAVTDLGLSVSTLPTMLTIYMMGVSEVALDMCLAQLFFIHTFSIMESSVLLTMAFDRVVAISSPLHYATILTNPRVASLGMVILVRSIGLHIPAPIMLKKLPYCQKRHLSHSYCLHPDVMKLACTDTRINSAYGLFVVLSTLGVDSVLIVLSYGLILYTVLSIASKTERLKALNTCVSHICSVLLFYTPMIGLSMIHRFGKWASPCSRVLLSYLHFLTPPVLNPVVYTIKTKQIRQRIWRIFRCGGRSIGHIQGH
# Outline: as §1
# UniProt E9Q546 = biological target: T10, UniProt E9Q546
# T10 sequence (whole entry): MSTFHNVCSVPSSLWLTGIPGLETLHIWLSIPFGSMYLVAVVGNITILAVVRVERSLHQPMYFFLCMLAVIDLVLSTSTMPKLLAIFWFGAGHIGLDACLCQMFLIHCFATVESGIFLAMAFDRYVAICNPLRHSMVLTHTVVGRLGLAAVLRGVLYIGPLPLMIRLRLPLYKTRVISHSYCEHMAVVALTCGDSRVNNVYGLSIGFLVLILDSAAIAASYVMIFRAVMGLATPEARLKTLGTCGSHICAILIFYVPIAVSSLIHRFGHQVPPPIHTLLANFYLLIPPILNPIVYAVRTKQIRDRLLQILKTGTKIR
# Outline: as §1
# UniProt E9Q6Z7 = biological target: T11, UniProt E9Q6Z7
# T11 sequence (whole entry): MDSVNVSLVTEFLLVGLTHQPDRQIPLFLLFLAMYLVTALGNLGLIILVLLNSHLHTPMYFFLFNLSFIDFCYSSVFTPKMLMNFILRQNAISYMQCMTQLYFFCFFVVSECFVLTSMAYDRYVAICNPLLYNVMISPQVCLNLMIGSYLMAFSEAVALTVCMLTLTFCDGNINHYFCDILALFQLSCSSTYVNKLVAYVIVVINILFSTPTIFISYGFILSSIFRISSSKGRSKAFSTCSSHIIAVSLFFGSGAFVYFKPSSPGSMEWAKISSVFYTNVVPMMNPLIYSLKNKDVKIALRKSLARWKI
# Outline: as §1
# UniProt K7N609 = biological target: T12, UniProt K7N609
# T12 sequence (whole entry): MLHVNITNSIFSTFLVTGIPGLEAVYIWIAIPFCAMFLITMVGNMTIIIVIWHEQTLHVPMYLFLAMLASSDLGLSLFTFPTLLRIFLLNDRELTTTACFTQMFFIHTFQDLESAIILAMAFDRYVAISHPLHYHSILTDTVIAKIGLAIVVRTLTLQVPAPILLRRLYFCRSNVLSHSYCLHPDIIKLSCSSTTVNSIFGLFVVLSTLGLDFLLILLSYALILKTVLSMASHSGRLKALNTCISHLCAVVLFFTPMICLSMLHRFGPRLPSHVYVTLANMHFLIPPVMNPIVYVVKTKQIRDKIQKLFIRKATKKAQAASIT
# Outline: as §1
# UniProt E1BM68 = biological target: T13, UniProt E1BM68
# T13 sequence (whole entry): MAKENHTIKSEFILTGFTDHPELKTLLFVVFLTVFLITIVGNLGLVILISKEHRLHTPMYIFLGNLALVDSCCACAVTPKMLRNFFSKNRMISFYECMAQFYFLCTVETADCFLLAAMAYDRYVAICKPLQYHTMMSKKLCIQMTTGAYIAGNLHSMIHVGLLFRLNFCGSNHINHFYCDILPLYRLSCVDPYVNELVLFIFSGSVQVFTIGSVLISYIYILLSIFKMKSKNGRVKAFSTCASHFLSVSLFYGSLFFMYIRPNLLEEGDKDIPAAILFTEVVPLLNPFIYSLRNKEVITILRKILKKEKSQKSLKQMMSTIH
# Outline: as §1
# UniProt E9QAT7 = biological target: T14, UniProt E9QAT7
# T14 sequence (whole entry): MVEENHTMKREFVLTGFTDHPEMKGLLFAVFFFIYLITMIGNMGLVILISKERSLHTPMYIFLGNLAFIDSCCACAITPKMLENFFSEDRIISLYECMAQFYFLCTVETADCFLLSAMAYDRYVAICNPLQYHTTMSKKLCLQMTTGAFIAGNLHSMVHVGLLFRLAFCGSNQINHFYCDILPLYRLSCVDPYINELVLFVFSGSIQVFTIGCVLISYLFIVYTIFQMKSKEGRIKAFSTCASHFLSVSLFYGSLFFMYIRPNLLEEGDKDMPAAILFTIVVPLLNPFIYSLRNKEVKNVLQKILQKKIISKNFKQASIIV
# Outline: as §1
# 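Note: active if original authors judged signal statistically different from baseline.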
SMILES,odorant receptor agonist call (UniProt A2ATE5),odorant receptor agonist call (UniProt A2AVB0),odorant receptor agonist call (UniProt A2AVB5),odorant receptor agonist call (UniProt B2RVX8),odorant receptor agonist call (UniProt E9PVX1),odorant receptor agonist call (UniProt E9PX47),odorant receptor agonist call (UniProt E9PXN3),odorant receptor agonist call (UniProt E9PZ66),odorant receptor agonist call (UniProt E9Q4X7),odorant receptor agonist call (UniProt E9Q546),odorant receptor agonist call (UniProt E9Q6Z7),odorant receptor agonist call (UniProt K7N609),odorant receptor agonist call (UniProt E1BM68),odorant receptor agonist call (UniProt E9QAT7)
CCCCCCCCO,inactive,inactive,inactive,inactive,inactive,inactive,inactive,inactive,inactive,inactive,inactive,inactive,,
CCCC(=O)C(C)=O,inactive,inactive,inactive,inactive,inactive,,,inactive,inactive,inactive,inactive,inactive,,
CC(C)=CCCC(C)CCO (centres undefined),inactive,inactive,inactive,inactive,inactive,,,inactive,inactive,inactive,inactive,inactive,,
C=CCOC(=O)CCCCCC,inactive,inactive,inactive,inactive,inactive,,,inactive,inactive,inactive,inactive,inactive,,
CCCCCC(=O)CC,inactive,inactive,inactive,inactive,inactive,,,inactive,inactive,inactive,inactive,inactive,,
CCCCOC=O,inactive,inactive,inactive,inactive,inactive,,,inactive,inactive,inactive,inactive,inactive,,
CCCCCCCCCC(=O)[O-].[H+],inactive,inactive,inactive,inactive,inactive,inactive,,inactive,inactive,active,inactive,inactive,,
CCCCCCCCCCO,inactive,inactive,inactive,inactive,inactive,,,inactive,inactive,inactive,inactive,inactive,,
CCCCCCC(C)=O,inactive,inactive,inactive,inactive,inactive,,,inactive,inactive,inactive,inactive,inactive,,
CC12CCC(CC1=O)C2(C)C (centres undefined),inactive,inactive,inactive,inactive,inactive,,,inactive,inactive,inactive,inactive,inactive,,
CCc1ncc(C)nc1CC,inactive,inactive,,,inactive,,,inactive,inactive,inactive,inactive,,active,active
CCCCCC(=Cc1ccccc1)C(OC)OC,inactive,inactive,,,inactive,,,inactive,inactive,inactive,inactive,,,

# — the M2OR odorant receptor database
